According to PubChem BioAssay AID588776 (Johns Hopkins Ion Channel Center, 2011):
Calls of active or inactive are those of the source.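 The calls were made as follows: active = peak inhibition of the KCNK3 potassium channel above 30% at some tested dose, plus a fitted dose response curve; inactive = no inhibition at any dose, or no curve could be fitted.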

Target: Potassium channel subfamily K member 3 (Rattus norvegicus) (UniProt O54912)
Assay: KCNK3 channel inhibition in expressing cells, SAR follow-up, selectivity assay for KCNK9 inhibitor project, cell-based, FluxOR thallium flux, CRC set 1 (AID 588776)
Conditions: FluxOR thallium flux fluorescence; for flux ratio, lower = inhibition: at 30 µM (top of the series)
Summary of the method: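 Material: tetracycline-induced KCNK3-expressing CHO cells; incubation: 90 min dye load, 20 min compound, room temperature; measured by: kinetic FluxOR thallium-flux fluorescence; read-out: baseline-normalized fluorescence change, IC50 and Hill fit; replicates: duplicate or more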

Sequence of Potassium channel subfamily K member 3 (Rattus norvegicus) (O54912 whole entry, looked up): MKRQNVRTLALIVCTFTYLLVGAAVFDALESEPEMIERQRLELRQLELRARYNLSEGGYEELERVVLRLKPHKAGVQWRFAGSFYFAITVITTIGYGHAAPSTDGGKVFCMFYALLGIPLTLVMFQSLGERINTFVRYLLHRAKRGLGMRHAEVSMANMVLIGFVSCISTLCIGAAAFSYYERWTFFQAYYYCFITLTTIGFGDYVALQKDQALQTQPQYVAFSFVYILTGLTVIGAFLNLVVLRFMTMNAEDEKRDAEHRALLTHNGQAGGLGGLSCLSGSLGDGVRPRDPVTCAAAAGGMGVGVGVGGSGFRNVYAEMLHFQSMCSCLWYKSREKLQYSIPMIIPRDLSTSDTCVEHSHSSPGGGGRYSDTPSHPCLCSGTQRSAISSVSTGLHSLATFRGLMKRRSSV

An IC50 of 2.36 µM was found for CC(CCC1CCCC1)n1c(-c2ccco2)n[nH]c1=S (stereo not drawn) in this work.

An IC50 greater than 30 µM was found for C[C@@H](C1CCCCC1)n1c(-c2ccco2)n[nH]c1=S in this work.

In the case of CC(C1CC2CCC1C2)n1c(-c2ccc(N(C)C)cc2)n[nH]c1=S (stereo not drawn), the “flux ratio, lower = inhibition” value is reported as “inactive”.

An IC50 of 14.7 µM was found for COc1cccc(C(=O)CSc2nnc(-c3ccco3)n2C(C)C2CC3CCC2C3)c1 (stereo not drawn) in this work.

An IC50 of 4.87 µM was found for CC(C1CC2CCC1C2)n1c(SCC(=O)c2ccc3c(c2)OCO3)nnc1-c1ccco1 (stereo not drawn) in this work.

CC(C1C2CCC1CC2)n1c(-c2ccco2)n[nH]c1=S (stereo not drawn) was tested, and the “flux ratio, lower = inhibition” value was “inactive”.

An IC50 of 1.22 µM was found for CC(C1CC2CCC1C2)n1c(SCC(=O)c2ccccc2)nnc1-c1ccco1 (stereo not drawn) in this work.

An IC50 of 15.8 µM was found for CC(CC1CC2CCC1C2)n1c(-c2ccco2)n[nH]c1=S (stereo not drawn) in this work.

An IC50 of 15.5 µM was found for COc1ccc(CCSc2nnc(-c3ccco3)n2C(C)C2CC3CCC2C3)cc1OC (stereo not drawn) in this work.

In the case of C[C@H](C1CCCCC1)n1c(-c2ccco2)n[nH]c1=S, the “flux ratio, lower = inhibition” value is reported as “inactive”.

With CC(C1CC2CCC1C2)n1c(-c2cccc(N(C)C)c2)n[nH]c1=S (stereo not drawn) the “flux ratio, lower = inhibition” value was “inactive”.

With CC(C1CC2CCC1C2)n1c(-c2ccncc2)n[nH]c1=S (stereo not drawn) the “flux ratio, lower = inhibition” value was “inactive”.

An IC50 of 7.94 µM was found for CC(C1CC2CCC1C2)n1c(SCC(=O)c2ccc(Cl)c(Cl)c2)nnc1-c1ccco1 (stereo not drawn) in this work.
